Test results taken from ChEMBL document CHEMBL1126582, “Symmetry-based inhibitors of HIV protease. Structure-activity studies of acylated 2,4-diamino-1,5-diphenyl-3-hydroxypentane and 2,5-diamino-1,6-diphenylhexane-3,4-diol” (J Med Chem, 1993).
In brackets after ≈: the same amount, converted by molar mass.

Assays:
[1] = Estimated solubility (buffer pH 7.4); assay type: ADME; conditions: read-out: S
Summary of the method: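 Solubility was estimated in pH 7.4 phosphate buffer.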

[2] = In vitro for cytotoxicity in MT-4 lymphocytes in the absence of HIV infection; assay type: cell-based, MT4; conditions: human
Summary of the method: (§1)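 Uninfected MT-4 lymphocytes were cultured with compound. CC50 is the concentration at which 50% of cells remain viable.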

[3] = system: Human immunodeficiency virus 1; assay: Compound was tested in vitro for inhibition of cytopathic effect of HIV-1 3B in MT-4 lymphocytes; assay type: functional, organism-based
Summary of the method: (§2)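 MT-4 lymphocytes were infected with HIV-1 3B at an MOI of either 0.001 or 0.032 tissue culture infective dose per cell. EC50 is the concentration preventing 50% of viral cytopathic effect, from a single triplicate assay. No effect means no activity up to 100 μM or up to the cytotoxic concentration.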

[4] = target: Human immunodeficiency virus type 1 protease (Human immunodeficiency virus 1, UniProt Q72874); assay: Inhibition of purified recombinant HIV-1 protease in a fluorogenic assay
Summary of the method: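 Purified recombinant HIV-1 protease, with cleavage of the fluorogenic substrate DABCYL-[…]-Pro-Ile-Val-Gln-EDANS as read-out. Value is the inhibitor concentration giving 50% inhibition of protease activity.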

[5] = system: MT4; assay: Compound was tested in vitro for inhibition of cytopathic effect of HIV-1 3B in MT-4 lymphocytes; No effect; assay type: functional, cell-based, Homo sapiens; summary of the method: as §2
[6] = system: MT4; assay: In vitro for cytotoxicity in MT-4 lymphocytes in the absence of HIV infection.; assay type: functional; conditions: Homo sapiens; summary of the method: as §1
[7] = system: Human immunodeficiency virus 1; assay: In vitro for inhibition of cytopathic effect of HIV-1 3B in MT-4 lymphocytes.; assay type: functional, organism-based; summary of the method: as §2

Row | SMILES | solubility [1] [µg/mL] | CC50 [2] [µM] | EC50 [3] [µM] | IC50 [4] [µM] | EC50 [5] | CC50 [6] [µM] | EC50 [7] [µM]
1 | CC(C)[C@H](NC(=O)OCCN1CCOCC1)C(=O)N[C@@H](Cc1ccccc1)[C@@H](O)[C@H](Cc1ccccc1)NC(=O)[C@H](NC(=O)OCc1ccccc1)C(C)C | 6.8 (≈ 8.95 µM) | > 100 | 6.9 | 0.009 |  |  | 
2 | CC(C)[C@H](NS(=O)(=O)CCc1ccncc1)C(=O)N[C@@H](Cc1ccccc1)[C@@H](O)[C@H](O)[C@H](Cc1ccccc1)NC(=O)[C@H](NS(=O)(=O)CCc1ccncc1)C(C)C | 32 (≈ 38.2 µM) | > 100 | 16 | 0.024 |  |  | 
3 | CC(C)[C@H](NC(=O)N1CCOCC1)C(=O)N[C@@H](Cc1ccccc1)[C@H](O)[C@H](O)[C@H](Cc1ccccc1)NC(=O)[C@H](NC(=O)N1CCOCC1)C(C)C |  | > 100 | 88 | 0.043 |  |  | 
4 | CC(C)[C@H](NC(=O)CCc1ccccn1)C(=O)N[C@@H](Cc1ccccc1)C(O)[C@H](Cc1ccccc1)NC(=O)[C@H](NC(=O)CCc1ccccn1)C(C)C (stereo partly specified) |  | > 100 | 2.2 | 0.012 |  |  | 
5 | CC(C)[C@H](NC(=O)OCCN1CCCC1)C(=O)N[C@@H](Cc1ccccc1)[C@@H](O)[C@H](Cc1ccccc1)NC(=O)[C@H](NC(=O)OCc1ccccc1)C(C)C | 19 (≈ 25.5 µM) | 21 |  | 0.014 | Not Active |  | 
6 | CC(C)[C@H](NS(=O)(=O)N(C)Cc1ccccn1)C(=O)N[C@@H](Cc1ccccc1)[C@@H](O)[C@H](O)[C@H](Cc1ccccc1)NC(=O)[C@H](NS(=O)(=O)N(C)Cc1ccccn1)C(C)C | 30 (≈ 34.6 µM) | 56 |  | 0.071 | Not Active |  | 
7 | CC(C)[C@H](NC(=O)OCc1ccncc1)C(=O)N[C@@H](Cc1ccccc1)[C@@H](O)[C@H](Cc1ccccc1)NC(=O)[C@H](NC(=O)OCc1ccccc1)C(C)C | 0.8 (≈ 1.08 µM) | > 100 | 10 | 0.007 |  |  | 
8 | CC(C)[C@H](NC(=O)N1CCN(c2ccccc2)CC1)C(=O)N[C@@H](Cc1ccccc1)[C@@H](O)[C@@H](O)[C@H](Cc1ccccc1)NC(=O)[C@H](NC(=O)N1CCN(c2ccccc2)CC1)C(C)C | 1 (≈ 1.14 µM) | 18 | 1.7 | 0.0014 |  |  | 
9 | CC(C)[C@H](NC(=O)CCc1cccnc1)C(=O)N[C@@H](Cc1ccccc1)[C@@H](O)[C@@H](O)[C@H](Cc1ccccc1)NC(=O)[C@H](NC(=O)CCc1cccnc1)C(C)C |  | > 100 | 9.5 | 0.0015 |  |  | 
10 | CC(C)[C@H](NC(=O)N(C)Cc1csc(N)n1)C(=O)N[C@@H](Cc1ccccc1)[C@@H](O)[C@H](O)[C@H](Cc1ccccc1)NC(=O)[C@H](NC(=O)N(C)Cc1csc(N)n1)C(C)C | 184 (≈ 220 µM) | > 100 | 2.3 | < 0.001 |  |  | 
11 | CC(C)[C@H](NS(=O)(=O)CCc1ccccn1)C(=O)N[C@@H](Cc1ccccc1)[C@H](O)[C@H](O)[C@H](Cc1ccccc1)NC(=O)[C@H](NS(=O)(=O)CCc1ccccn1)C(C)C | 0.047 (≈ 0.0561 µM) | > 100 | 1.8 | 0.0016 |  |  | 
12 | CC(C)[C@H](NS(=O)(=O)CCc1ccccn1)C(=O)N[C@@H](Cc1ccccc1)[C@@H](O)[C@@H](O)[C@H](Cc1ccccc1)NC(=O)[C@H](NS(=O)(=O)CCc1ccccn1)C(C)C | 26 (≈ 31.1 µM) | > 100 | 2 | < 0.001 |  |  | 
13 | CC(C)[C@H](NS(=O)(=O)CCc1ccncc1)C(=O)N[C@@H](Cc1ccccc1)[C@@H](O)[C@@H](O)[C@H](Cc1ccccc1)NC(=O)[C@H](NS(=O)(=O)CCc1ccncc1)C(C)C | 5.6 (≈ 6.69 µM) | > 100 | 17 | 0.0057 |  |  | 
14 | CC(C)[C@H](NC(=O)N1CCN(Cc2ccccc2)CC1)C(=O)N[C@@H](Cc1ccccc1)[C@@H](O)[C@@H](O)[C@H](Cc1ccccc1)NC(=O)[C@H](NC(=O)N1CCN(Cc2ccccc2)CC1)C(C)C | 9 (≈ 9.96 µM) | 17 | 4.3 | 0.0078 |  |  | 
15 | CC(C)[C@H](NS(=O)(=O)CCc1ccncc1)C(=O)N[C@@H](Cc1ccccc1)[C@H](O)[C@H](O)[C@H](Cc1ccccc1)NC(=O)[C@H](NS(=O)(=O)CCc1ccncc1)C(C)C | 55 (≈ 65.7 µM) | > 100 | 19 | 0.013 |  |  | 
16 | CC(C)[C@H](NC(=O)OCCN1CCOCC1)C(=O)N[C@@H](Cc1ccccc1)[C@@H](O)[C@@H](O)[C@H](Cc1ccccc1)NC(=O)[C@H](NC(=O)OCCN1CCOCC1)C(C)C | 132 (≈ 162 µM) | > 100 | 14 | 0.02 |  |  | 
17 | CC(C)[C@H](NC(=O)OCc1ccccn1)C(=O)N[C@@H](Cc1ccccc1)[C@@H](O)[C@H](O)[C@H](Cc1ccccc1)NC(=O)[C@H](NC(=O)OCc1ccccn1)C(C)C | 2.4 (≈ 3.12 µM) |  |  | < 0.001 |  | > 100 | 0.06

Row | SMILES | solubility [1] [µg/mL] | CC50 [2] [µM] | EC50 [3] [µM] | IC50 [4] [µM] | EC50 [5] | CC50 [6] [µM] | EC50 [7] [µM]
18 | CC(C)[C@H](NC(=O)/C=C/c1cccnc1)C(=O)N[C@@H](Cc1ccccc1)C(O)[C@H](Cc1ccccc1)NC(=O)[C@H](NC(=O)/C=C/c1cccnc1)C(C)C (stereo partly specified) | 4.9 (≈ 6.7 µM) |  |  | 0.0022 |  | > 100 | 2.8
19 | CC(C)[C@H](NC(=O)N(C)Cc1nccs1)C(=O)N[C@@H](Cc1ccccc1)[C@@H](O)[C@@H](O)[C@H](Cc1ccccc1)NC(=O)[C@H](NC(=O)N(C)Cc1nccs1)C(C)C | 137 (≈ 170 µM) |  |  | 0.001 |  | > 100 | 1.7
20 | CC(C)[C@H](NS(=O)(=O)CCc1ccccn1)C(=O)N[C@@H](Cc1ccccc1)[C@@H](O)[C@H](O)[C@H](Cc1ccccc1)NC(=O)[C@H](NS(=O)(=O)CCc1ccccn1)C(C)C |  | > 100 | 1.5 | < 0.001 |  |  | 
21 | CC(C)[C@H](NC(=O)NCc1ccccn1)C(=O)N[C@@H](Cc1ccccc1)C(O)[C@H](Cc1ccccc1)NC(=O)[C@H](NC(=O)NCc1ccccn1)C(C)C (stereo partly specified) | 53 (≈ 71.9 µM) |  |  | 0.01 |  | > 100 | 6.1
22 | CC(C)[C@H](NC(=O)c1ccc2ccccc2n1)C(=O)N[C@@H](Cc1ccccc1)C(O)[C@H](Cc1ccccc1)NC(=O)[C@H](NC(=O)c1ccc2ccccc2n1)C(C)C (stereo partly specified) | 0.23 (≈ 0.295 µM) |  |  | 0.0016 |  | > 100 | 2.1
23 | CC(C)[C@H](NC(=O)N(C)Cc1cscn1)C(=O)N[C@@H](Cc1ccccc1)[C@@H](O)[C@H](O)[C@H](Cc1ccccc1)NC(=O)[C@H](NC(=O)N(C)Cc1cscn1)C(C)C | 159 (≈ 197 µM) |  |  | < 0.001 |  | > 100 | 0.19
24 | CC(C)[C@H](NC(=O)OCc1ccncc1)C(=O)N[C@@H](Cc1ccccc1)[C@@H](O)[C@@H](O)[C@H](Cc1ccccc1)NC(=O)[C@H](NC(=O)OCc1ccncc1)C(C)C | 55 (≈ 71.5 µM) |  |  | 0.0017 |  | > 100 | 0.61
25 | CC(C)[C@H](NC(=O)N(C)CCc1ccccn1)C(=O)N[C@@H](Cc1ccccc1)[C@H](O)[C@H](O)[C@H](Cc1ccccc1)NC(=O)[C@H](NC(=O)N(C)CCc1ccccn1)C(C)C | 86 (≈ 104 µM) |  |  | 0.031 |  | 95 | 12
26 | CC(C)[C@H](NC(=O)N(C)Cc1ccccn1)C(=O)N[C@@H](Cc1ccccc1)[C@H](O)[C@H](O)[C@H](Cc1ccccc1)NC(=O)[C@H](NC(=O)N(C)Cc1ccccn1)C(C)C | 3.6 (≈ 4.53 µM) |  |  | < 0.001 |  | > 100 | 0.17
27 | CC(C)[C@H](NC(=O)N(C)Cc1cscn1)C(=O)N[C@@H](Cc1ccccc1)[C@H](O)[C@@H](O)[C@H](Cc1ccccc1)NC(=O)[C@H](NC(=O)N(C)Cc1csc(N)n1)C(C)C | 331 (≈ 403 µM) | > 100 | 1.5 | < 0.001 |  |  | 
28 | CC(C)[C@H](NC(=O)N1CCN(Cc2ccccc2)CC1)C(=O)N[C@@H](Cc1ccccc1)[C@H](O)[C@H](O)[C@H](Cc1ccccc1)NC(=O)[C@H](NC(=O)N1CCN(Cc2ccccc2)CC1)C(C)C | 1.7 (≈ 1.88 µM) | > 100 | 9.4 | 0.009 |  |  | 
29 | CC(C)[C@H](NC(=O)N(C)Cc1nccs1)C(=O)N[C@@H](Cc1ccccc1)[C@H](O)[C@@H](O)[C@H](Cc1ccccc1)NC(=O)[C@H](NC(=O)N(C)Cc1csc(N)n1)C(C)C | 196 (≈ 238 µM) | > 100 | 1.6 | < 0.001 |  |  | 
30 | CC(C)[C@H](NC(=O)OCc1ccccn1)C(=O)N[C@@H](Cc1ccccc1)[C@H](O)[C@H](O)[C@H](Cc1ccccc1)NC(=O)[C@H](NC(=O)OCc1ccccn1)C(C)C | 0.21 (≈ 0.273 µM) |  |  | < 0.001 |  | > 100 | 0.23
31 | CC(C)[C@H](NC(=O)CCc1cccnc1)C(=O)N[C@@H](Cc1ccccc1)C(O)[C@H](Cc1ccccc1)NC(=O)[C@H](NC(=O)CCc1cccnc1)C(C)C (stereo partly specified) |  | 55 | 10 | 0.022 |  |  | 
32 | CC(C)[C@H](NC(=O)C1Cc2ccccc2CN1)C(=O)N[C@@H](Cc1ccccc1)C(O)[C@H](Cc1ccccc1)NC(=O)[C@H](NC(=O)C1Cc2ccccc2CN1)C(C)C (stereo partly specified) |  | 6.4 |  | 0.0071 | Not Active |  | 
33 | CC(C)[C@H](NC(=O)N(C)Cc1nccs1)C(=O)N[C@@H](Cc1ccccc1)[C@H](O)[C@H](O)[C@H](Cc1ccccc1)NC(=O)[C@H](NC(=O)N(C)Cc1nccs1)C(C)C | 57 (≈ 70.6 µM) |  |  | < 0.001 |  | > 100 | 0.39
